Source: PubChem
mIAP act = mouse IAP activation; muIAP, CDP-Star luminescence, 30 min; hits give high values; 1 = vehicle-only enzyme signal, 0 = enzyme-free wells; activation factor at 10 µM; 0.24% of 330,000 active;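 active = activation factor of at least 2 at 20 µM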
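Assay system: mouse IAP enzyme / Compound: DMSO-dissolved test compounds / Timing: 30 min, room temperature / Measured by: luminescence from enzymatic CDP-Star hydrolysis / Control set: DMSO-only wells, enzyme-free buffer wells as negative control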
hIAP inh = human IAP inhibition; purified IAP, CDP-Star luminescence, 30 min; inhibition, % at 10 µM; 0.12% of 330,000 active;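 active = inhibition reaching a set limit with compound at 10 µM in the primary screen, cut at about 35% in these data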;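 also: plate controls were DMSO wells with enzyme for no effect and no-enzyme buffer wells for full effect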
Target sequence (P09923 whole entry, looked up): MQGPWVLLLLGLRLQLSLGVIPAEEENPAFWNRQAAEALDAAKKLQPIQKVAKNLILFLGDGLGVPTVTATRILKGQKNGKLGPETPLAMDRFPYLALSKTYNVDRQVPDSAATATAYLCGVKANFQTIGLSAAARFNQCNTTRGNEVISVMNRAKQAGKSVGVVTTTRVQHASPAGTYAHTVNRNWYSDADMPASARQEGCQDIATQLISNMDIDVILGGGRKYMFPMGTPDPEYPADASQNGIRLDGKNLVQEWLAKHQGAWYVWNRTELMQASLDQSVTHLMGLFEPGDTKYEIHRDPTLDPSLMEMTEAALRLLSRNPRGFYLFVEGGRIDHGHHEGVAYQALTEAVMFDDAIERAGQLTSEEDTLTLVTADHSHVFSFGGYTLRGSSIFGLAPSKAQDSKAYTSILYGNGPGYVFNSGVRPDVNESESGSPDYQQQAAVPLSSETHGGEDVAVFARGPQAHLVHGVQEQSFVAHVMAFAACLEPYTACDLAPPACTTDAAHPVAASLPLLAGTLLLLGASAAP
hIAP act = human IAP activation; AID 2524; 0.16% of 330,000 active; activation factor at 10 µM; purified human IAP, CDP-Star luminescence, 30 min; hits give high values; 1 = vehicle-only enzyme, 0 = enzyme-free background;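 active = activation factor of the enzyme at least 2-fold when tested at 20 µM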
bIAP act = increases bovine intestinal alkaline phosphatase activity; purified bovine IAP, CDP-star luminescence, 30 min; hits give high values; fold of DMSO-control signal, blank-subtracted; 0.17% of 200,000 active; activation factor at 20 µM; AID 1016;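 active = activation factor of 2 or more at 20 µM, a signal rise over negative controls twice the positive control's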
mIAP block = blocks mouse intestinal alkaline phosphatase. purified mouse IAP, CDP-Star luminescence, 30 min. 0.2% of 330,000 active. inhibition, % at 10 µM. AID 2806;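 active = inhibition of at least 40% at 10 µM in the primary screen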;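 also: plate controls were DMSO with enzyme for no effect and no enzyme wells for full effect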
bIAP inhibitor = blocks bovine intestinal alkaline phosphatase activity; purified bovine IAP, CDP-star luminescence, 30 min; inhibition, % at 20 µM; 190,000 tested, under 10 active; AID 1019;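 active = over 50% inhibition of intestinal alkaline phosphatase at 20 µM in the single-dose screen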
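Incubation: 30 min reaction at room temperature / Material: purified bovine intestinal alkaline phosphatase (IAP) enzyme / Input: enzyme at 1/65,000,000 dilution / Dosing: 20 µM single dose / Signal: CDP-star luminescence signal / Reagent: CDP-star chemiluminescent phosphatase substrate, 30 µM final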
* = called active by the depositor; i = inactive; . = not tested or not shown. In the library only some 0.72% were active in any assay of this set; here they are far more common.

SMILES	mIAP act	hIAP inh	hIAP act	bIAP act	mIAP block	bIAP inhibitor
Cc1ccc(/C=C2\SC(=S)N(C3CCS(=O)(=O)C3)C2=O)cc1 (stereo unspecified)	0.863	1.8	0.982	0.8	13.7	19.1
FC(F)Sc1ccc(NC(=S)NCC2CCCCC2)cc1	3.28*	9.1	0.909	0.3	-228.4	.
COc1ccccc1C(=O)N1CCN(Cc2cccnc2)CC1	0.987	-32.5	1.32	.	1.3	.
C[C@@H](C(=O)Nc1ccc2ccccc2c1)[C@@H]1C[C@@]1(C)[C@@H](NC(=O)OCc1ccccc1)c1ccccc1	2.04*	-2.8	1.03	.	-104.0	.
O=C(O)c1cc(O)c2c(c1)C(=O)c1cc(O)cc(O)c1C2=O	0.599	17.1	0.829	0.9	40.1*	13.2
C[C@H]1CN([C@@H](C)CO)C(=O)c2cccc(NC(=O)Nc3ccc(C(F)(F)F)cc3)c2O[C@@H]1CN(C)S(=O)(=O)c1ccc(Cl)cc1	2.11*	-2.0	1.02	.	-110.8	.
Cc1nnc(NC(=O)C2CCN(S(=O)(=O)c3ccc(F)c(Cl)c3)CC2)o1	1	-7.5	1.07	.	-0.2	.
Cc1ccc(C2(C)NC(=O)N(CC(=O)c3ccc(Cl)s3)C2=O)cc1 (stereo unspecified)	0.85	-5.5	1.05	2*	15.0	-97.2
Cc1noc(C)c1NC(=O)N(C)C[C@H]1Oc2ccc(NC(=O)Nc3ccc(C(F)(F)F)cc3)cc2C(=O)N([C@H](C)CO)C[C@@H]1C	2.55*	-10.3	1.1	.	-154.7	.
O=C(NC(=S)NNC(=O)c1cc2ccccc2cc1O)c1ccco1	0.654	-124.1	2.24*	0.9	34.6	7.5
Cc1cccc(/C(N)=N/OC(=O)c2cccc3ccccc23)c1	0.933	40.1*	0.599	.	6.7	.
Fc1ccc(CNC(=S)NCc2cccc(Cl)c2)cc1	1.68	2.4	0.976	.	-68.3	.
CSc1ccc(/C=N/Nc2nc(C)cc(=O)[nH]2)cc1	0.997	-3.6	1.04	1.1	0.3	-12.0
NC(=S)NN=Cc1ccc(-c2ccc(S(=O)(=O)Nc3ncccn3)cc2)o1	0.578	-16.1	1.16	.	42.2*	.
COc1ccc(-c2cc(NCc3ccccn3)n3ncnc3n2)cc1	1.81	1.9	0.981	7.4*	-81.3	i
Cc1[nH]c2ccc(-c3nnc(SCC(=O)c4ccc(F)cc4)o3)cc2c1C	0.433	-18.1	1.18	1	56.7*	2.3
COc1ccccc1NC(=O)CN1CCN(C2c3ccccc3-c3ccccc32)CC1	1.09	-9.8	1.1	2*	-9.1	-95.5
COc1ccc(OCC(=O)Nc2cc(NC(=O)c3ccco3)ccc2OC)cc1	0.988	-8.7	1.09	.	1.2	.
FC(F)(F)c1ccc(NC(=S)NCc2ccccc2)cc1	2*	-9.8	1.1	0.9	-100.2	12.8
Cc1ccc(NC(=O)Nc2ccc(F)c(Cl)c2)cc1	2.88*	-13.6	1.14	0.7	-187.6	30.9
Cc1ccc(-n2nnnc2SCC(=O)Nc2ccc(N3CCN(C)CC3)cc2)c(C)c1	0.994	3.0	0.97	.	0.6	.
COc1ccccc1NS(=O)(=O)c1cccc(NC(=O)Nc2cccc(Cl)c2)c1	2.23*	-5.5	1.05	0.9	-123.5	9.9
CCC(=O)N1CCN=C1SCc1cccc(C(F)(F)F)c1	0.933	10.7	0.893	.	6.7	.
CCc1cccc(CN2CCC(CNC(=O)Nc3ccc(Cl)cc3)CC2)c1	3.59*	-42.6	1.43	1.4	-258.8	-37.9
COc1ccccc1N(CC(=O)Nc1ccc(Cc2ccncc2)cc1)S(=O)(=O)c1ccccc1	1.22	-23.3	1.23	.	-22.2	.
SMILES	mIAP act	hIAP inh	hIAP act	bIAP act	mIAP block	bIAP inhibitor
Cc1ccc(NC(=O)[C@@H]2CCC(=O)N2C2OC(=O)c3ccccc32)cc1Cl (stereo partly specified)	0.815	5.8	0.942	.	18.5	.
COc1ccc2cc(C(=O)N3CCc4ccccc43)[nH]c2c1	1	3.6	0.964	.	-0.3	.
Cc1cccc(NC(=S)NC2CC3CCCC(C2)N3Cc2cccs2)c1C (stereo unspecified)	2.31*	-21.5	1.22	1.3	-131.2	-28.0
COC(=O)c1c(NC(=O)c2ccccc2OC)sc(C(=O)N2CCOCC2)c1C	0.957	16.9	0.831	.	4.3	.
Cc1cccc(NC(=S)NC(=O)/C=C/c2ccco2)c1	0.829	-20.8	1.21	1	17.1	-1.7
Cc1csc(NC(=O)C(Cc2ccccc2)n2cccc2)n1 (stereo unspecified)	0.568	8.4	0.916	0.9	43.2*	12.3
Cc1ccc(OCCC(=O)OCC(=O)Nc2ccccc2)cc1	0.999	7.9	0.921	.	0.1	.
COc1cccc(CNC(=O)c2ccccc2NC(=O)C2=C(C)OCCS2)c1	1.05	10.9	0.891	.	-4.8	.
COc1ccc(S(=O)(=O)N(C)C[C@H]2Oc3ccc(NC(=O)Nc4ccc5c(c4)OCO5)cc3C(=O)N([C@H](C)CO)C[C@@H]2C)cc1	2.29*	-3.8	1.04	.	-129.0	.
Cc1ccc(NS(=O)(=O)c2ccc(NC(=O)c3cccs3)cc2)c(C)c1	0.886	4.6	0.954	1	11.4	-3.1
CCc1cccc(N(C(=O)c2csnn2)C(C(=O)NC2CCCCC2)c2ccncc2)c1 (stereo unspecified)	1	-12.7	1.13	.	-0.4	.
C[C@H](CO)N1C[C@H](C)[C@H](CN(C)S(=O)(=O)c2ccccc2)Oc2ccc(NC(=O)NC3CCCCC3)cc2CC1=O	2.71*	0.1	0.999	.	-170.9	.
CC(=O)N1CCN(C(=O)COc2ccc(Br)cc2)CC1	0.968	-12.0	1.12	1	3.2	1.5
Oc1cccc(NC(=S)Nc2ccc(SC(F)F)cc2)c1	0.874	6.0	0.94	1.1	12.6	-11.0
Cc1cccc(Nc2nc(-c3ccc(O)c(O)c3)cs2)n1	0.671	19.5	0.805	.	32.9	.
COC(=O)C1CCN(C(=O)CSc2nnc(-c3ccccc3)o2)CC1	1	-18.8	1.19	.	-0.1	.
c1ccc(CNc2c3c(nc4ncnn24)CCCC3)nc1	0.938	16.0	0.84	4.8*	6.2	-378.4
CCN(CC)C(=O)COc1ccc(S(=O)(=O)N2CCCC2)cc1	0.965	-11.4	1.11	.	3.5	.
NC(=O)CSc1oc(-c2ccco2)nc1S(=O)(=O)c1ccc(Br)cc1	0.8	-2.3	1.02	.	20.0	.
CCN(CC(=O)Nc1ccc(NC(C)=O)cc1)C(=O)c1ccc2c(c1)S(=O)(=O)N=C1CCCCCN12	0.968	-7.8	1.08	.	3.2	.
S=C(Nc1cc(Cl)cc(Cl)c1)NC1CCN(Cc2ccccc2)CC1	3.21*	8.1	0.919	.	-220.6	.
COC(=O)[C@H]1[C@@H](C)N(CCc2cc(OC)c(OC)c(OC)c2)C(=O)N[C@H]1c1ccccc1	1.06	11.5	0.885	.	-6.0	.
COC(=O)c1ccc(NC(=S)NC2CC3CCC2C3)cc1 (stereo unspecified)	3.02*	-14.7	1.15	1.2	-201.7	-15.5
